# Screens from PubChem.
# Only some compounds are listed: those with a hit (about 12% of all), similar ones and a draw of the others.
# PKD1 inh = inhibitors of human PKD1 kinase, biochemical, fluorescence polarization; PKD1 kinase fluorescence polarization assay; AID 797, 2007; Serine/threonine-protein kinase D1 (Homo sapiens), Q15139; inhibition, % (concentration not given with the values); actives 0.056% (n = 200,000)
# CHOP inhibitor = inhibitors of CHOP promoter induction, primary screen, cell-based, unfolded protein response, luciferase reporter; CHO-K1 CHOP-promoter luciferase, tunicamycin-induced, 15-18 h; actives 3.8% (n = 220,000); inhibition, % at 10 µM;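 active = compounds that reduced the stress-induced luciferase reporter signal by more than about 70% of percent inhibition, limit read from the data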;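 note: 0% = tunicamycin plus vehicle and 100% = wells without tunicamycin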
# Wee1 stabilizer = Wee1 degradation inhibitors, primary screen, cell-based, HeLa, Wee1K328M-luciferase, luminescence; HeLa Luc-Wee1K328M stability; 100% = proteasome inhibitor MG132 effect; actives 1.2% (n = 220,000); AID 1321, 2008; reporter increase, % at 5 µM; Wee1-like protein kinase (Homo sapiens), P30291;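 active = activation above the mean of all tested compounds plus 3 SD, set per screening run, cut at about 8.8% in these data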;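 note: cells exposed to compound for 20 h before luminescence read; 0% = DMSO alone and 100% = MG132 at 30 µM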
# Rad51 HR inh = human RAD51 strand exchange inhibitors, primary screen, biochemical, fluorescence; inhibition, % at 10 µM; actives 0.085% (n = 200,000); DNA repair protein RAD51 homolog 1 (Homo sapiens), Q06609; AID 1385, 2008; hRad51 DNA strand exchange, fluorescence dequenching;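 active = inhibition above 40% at the single screening dose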;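 note: 0% = DMSO control wells and 100% = blanks with heterologous ssDNA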
# Target sequence (Q06609 whole entry, looked up): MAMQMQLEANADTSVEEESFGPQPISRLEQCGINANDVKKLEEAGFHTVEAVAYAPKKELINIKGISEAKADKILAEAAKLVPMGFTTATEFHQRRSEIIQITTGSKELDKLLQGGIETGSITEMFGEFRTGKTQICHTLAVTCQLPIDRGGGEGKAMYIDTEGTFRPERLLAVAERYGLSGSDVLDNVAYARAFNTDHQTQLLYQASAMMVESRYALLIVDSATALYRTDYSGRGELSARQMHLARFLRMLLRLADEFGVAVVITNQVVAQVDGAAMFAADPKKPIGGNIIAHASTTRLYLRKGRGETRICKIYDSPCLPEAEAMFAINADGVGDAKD
#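 Read-out basis: percent inhibition relative to plate controls and blanks / Assay system: human Rad51 nucleoprotein filaments preassembled on unlabelled ssDNA / Timing: filaments 15 min 37 °C, then compound 30 min / Control set: per-plate controls and blanks / Technique: fluorescence dequenching at 485/520 nm / Compound: 10 µM final, single point / Also added: Fluorescein- and BHQ1-tagged 47-mer duplex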
# L major viab = Leishmania major promastigote growth inhibition, primary screen. AID 1063, 2008. inhibition, % at 10 µM. Leishmania major promastigotes, resazurin fluorescence viability. actives 9% (n = 200,000);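 note: promastigotes grown with compound for 44 hours at 28 °C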
# Arbovirus anti = antivirals against arbovirus infection, primary screen, cell-based, full library, 10K replicate subset; actives 0.37% (n = 200,000); inhibition, % at 10 µM; arbovirus infection cell-based antiviral screen; in the data active = inhibition above about 30%
# Numbers without * were called inactive; / = no result given; ! = not active in a repeat. Cut-off read from the data, not from the text of the source, unless noted: active = inhibition above about 50%; inactive = the rest.
SMILES,PKD1 inh,CHOP inhibitor,Wee1 stabilizer,Rad51 HR inh,L major viab,Arbovirus anti
CC(C)(C)c1ccc(-c2cc(N)n[nH]2)cc1,-2.4,90.7*,1.5,4.5,2.5,-9.4
O=C(Nc1ccccc1)Nc1csc2ccccc12,/,-11.5,10.0*,-22.1,/,/
COc1ccc([N+](=O)[O-])cc1NC(=O)COC(=O)c1ccccc1O,/,-19.4,-3.4,13.5,/,/
O=S(=O)(NCCOCC(F)(F)C(F)F)c1ccc2oc3ccccc3c2c1,4.3,84.9*,0.4,4.3,-4.5,8.6
CN1CCc2c(n(CC(O)CN3CCN(CCO)CC3)c3ccccc23)C1=O (stereo unspecified),1.3,40.2,-1.1,-5.6,-7.9,0.4
CC(=O)Nc1csc2ccccc12,2.4,7.3,2.0,-9.4,-6.3,3.4
Fc1ccc(C(c2ccc(F)cc2)N2CCN(C/C=C/c3ccccc3)CC2)cc1,0.1,84.3*!,-3.6,-4.4,52.6*,-14.4
CC(C)CNC(=O)Cn1c(=O)c2c(ncn2CC(C)C)n(Cc2ccccc2)c1=O,0.4,12.7,2.3,9.6,-10.1,3.0
O=C(CSc1ncccc1-c1nc2ccccc2[nH]1)Nc1ccc2c(c1)OCCO2,-9.4,20.1,4.6,2.5,72.8*,-3.6
CC(C)Nc1nc(NC(C)C)nc(SCC(N)=O)n1,-3.4,-14.1,-3.6,-4.5,-6.9,-2.2
COc1ccccc1/C=C/C=N\N1CCN(Cc2ccccc2Cl)CC1,-7.4,11.3,4.1,/,64.5*,-17.9
COC(=O)c1cn(NC(=O)c2cccc(OC)c2)c(=O)c2ccccc12,8.0,-46.3,4.9,-4.4,-2.7,7.3
COc1ccc(-n2ncc3c(N4CCC(C)CC4)ncnc32)cc1,/,/,/,/,/,-4.8
CCOC(=O)N/N=C(\c1ccccc1)C(O)c1ccccc1 (stereo unspecified),-3.1,6.9,-0.3,3.6,-5.2,-3.2
CCN1CCN(CC(=O)N/N=C/c2ccc(F)cc2F)CC1,-8.2,-2.7,-0.5,-2.6,-4.0,-4.8
COc1ccc(Nc2nc(Nc3ccc(OC)cc3OC)nc(N3CCN(C)CC3)n2)c(OC)c1,1.9,27.7,-0.2,/,76.6*,-28.6
Cc1ccc(Cl)cc1N1CCN(C(=O)CSc2nnc3n2C(C)(C)Cc2ccccc2-3)CC1,-17.0,81.1*,0.2,2.1,17.4,-18.4
Cc1ccc(NC(=O)N[C@H](C(=O)O)C(C)C)c(C)c1,/,21.9,0.5,3.1,/,/
Cc1ccc2c(c1)c1ccc3c(c1n2C)C(=O)C=CC3=O,/,106.0*,-1.6,-8.0,/,/
CCOC(=O)c1cc(=O)n(-c2ccc(Cl)cc2C)[nH]1,-6.5,28.9,0.0,-1.6,55.1*,1.9
CCc1nnc(NS(=O)(=O)c2ccc(NC(=O)c3ccccc3)cc2)s1,/,1.8,-3.8,-3.1,/,/
CS(=O)(=O)N1CCC(C(=O)NCc2ccc(Cl)cc2)CC1,/,-2.6,-0.4,13.0,/,/
COc1ccc(C2=NC(=O)/C(=C\c3cc(OC)c(OC)c(OC)c3)O2)cc1,-5.9,89.0*,3.3,-71.5,-3.4,1.7
COc1ccc(O)c(CNn2c(-c3ccc(Br)cc3)nc3ccccc3c2=O)c1,3.3,9.8,3.8,10.4,34.9,5.6
Nc1c(CO)nnn1-c1ccccc1,-3.3,8.7,0.4,13.4,-6.8,-1.9
SMILES,PKD1 inh,CHOP inhibitor,Wee1 stabilizer,Rad51 HR inh,L major viab,Arbovirus anti
O=C(N/N=C/c1ccncc1)c1cccc(NC(=O)c2ccc(Cl)cc2)c1,-3.8,52.8,2.3,-7.0,-11.2,4.8
C/C(Cc1ccccc1)=N\NC(=O)CNC(=O)c1ccccc1Br,-13.6,7.3,3.6,-1.8,61.5*,1.0
COCCN(C(=S)Nc1ccc(C(C)C)cc1)C(C)c1cccs1 (stereo unspecified),-4.6,17.5,3.1,-6.0,-0.6,15.2
Cc1[nH][nH]c(=O)c1C(c1ccc(-c2ccc(Cl)c(C(=O)O)c2)o1)c1c(C)[nH][nH]c1=O,-3.2,3.5,-1.3,/,-4.9,-0.5
Cc1cc(C(C)(C)C)oc1C(=O)NCCCNC(=O)c1oc(C(C)(C)C)cc1C,0.1,95.6*,3.3,3.4,-5.5,-2.0
CCOC(=O)C1=C(C)n2c(s/c(=C/c3cccc([N+](=O)[O-])c3)c2=O)=NC1c1ccc(O)c(OC)c1 (stereo unspecified),6.4,30.2,2.1,0.7,99.9*,-37.7
CCCN1CCC(NC(=S)Nc2ccc(C(=O)OCC)cc2)CC1,2.9,-13.8,-2.2,0.7,20.6,2.0
COc1ccc(C2=CSC3=NNC4(CCCCC4)NN23)cc1,-3.5,-17.5,-0.7,-2.6,67.5*,-28.6
COc1cc(OC)c2ccc(=O)oc2c1C(CCN1CCCC(C)C1)c1ccc(N(C)C)cc1 (stereo unspecified),/,19.6,/,-8.6,/,/
O=C(CSc1n[nH]c(-c2ccccc2O)n1)N1CCCc2ccccc21,6.5,/,4.5,-0.9,74.5*,-13.2
COc1ccc(NC(=O)c2ccccc2)cc1NS(=O)(=O)c1ccc(F)cc1,-2.1,-11.4,-1.6,/,4.0,7.8
O=C(CCCc1ccccc1)Nc1cccc2c1CCCC2,-9.3,63.4,10.8*,-8.4,14.2,-0.9
C=CCOc1ccc(Br)cc1CNCCO,-7.0,13.3,2.5,-22.1,9.4,5.0
Cc1cc(C(=O)N/N=C/c2ccc([N+](=O)[O-])cc2)c2ccccc2n1,/,-8.9,4.0,-5.3,/,/
O=C1CC(N2CCN(Cc3ccc4c(c3)OCO4)CC2)C(=O)N1CCc1ccccc1 (stereo unspecified),-0.5,31.8,-1.4,3.5,87.0*,1.5
Cc1ccccc1OCCCN1CCCC1,-9.4,14.8,-2.9,1.5,40.6,-0.1
COc1ccc(OCc2cccc(C(=O)Nc3ccc(CN4CCCCC4)cc3)c2)cc1,4.1,9.0,6.4,-32.6,78.3*,-32.7
COc1ccc(OC)c(-c2csc(N3CCC(c4ccccc4)CC3)n2)c1,-5.0,24.2,-2.9,-1.9,-4.9,1.8
COc1ccc([N+](=O)[O-])cc1NC(=O)c1cc(C)c(C)o1,-3.8,52.1,1.0,1.0,-2.9,0.1
